Experimental data collected from several papers.
Compare with care: the assays were run in different laboratories.
PDE7A: High affinity 3',5'-cyclic-AMP phosphodiesterase 7A (PDE7A, Homo sapiens, UniProt Q13946)
LDHA: L-lactate dehydrogenase A chain (LDHA, Homo sapiens, UniProt P00338)
MAOA: Amine oxidase [flavin-containing] A (MAOA, Homo sapiens, UniProt P21397)
TDP1: Tyrosyl-DNA phosphodiesterase 1 (TDP1, Homo sapiens, UniProt Q9NUW8)
PRMT3: Protein arginine N-methyltransferase 3 (PRMT3, Homo sapiens, UniProt O60678)
MAP3K7: Mitogen-activated protein kinase kinase kinase 7 (MAP3K7, Homo sapiens, UniProt O43318)
PRMT5: Protein arginine N-methyltransferase 5 (PRMT5, Homo sapiens, UniProt O14744)
RIPK2: Receptor-interacting serine/threonine-protein kinase 2 (RIPK2, Homo sapiens, UniProt O43353)
GSR: Glutathione reductase, mitochondrial (GSR, Homo sapiens, UniProt P00390)
Rhomboid protease AarA: Rhomboid protease AarA (Providencia stuartii, UniProt P46116)
NTRK1: High affinity nerve growth factor receptor (NTRK1, Homo sapiens, UniProt P04629)
ABCG2: Broad substrate specificity ATP-binding cassette transporter ABCG2 (ABCG2, Homo sapiens, UniProt Q9UNQ0)
PTPN1: Tyrosine-protein phosphatase non-receptor type 1 (PTPN1, Homo sapiens, UniProt P18031)

Structure (SMILES)	target	test	test system	setting	IC50 [µM]
COc1cc(/C=C2\SC(=O)NC2=O)cc(F)c1OCCNc1nc2c(cnn2C2CCCC2)c(=O)[nH]1	PDE7A	enzyme activity, inhibitor			0.279
COc1cc(-c2cc(=O)c3c(O)c(OC)c(O[C@@H]4O[C@H](CO)[C@@H](O)[C@H](O)[C@H]4O)cc3o2)ccc1O	LDHA	enzyme activity, inhibitor		pH 7.4	153
O=C(Nc1ccc([N+](=O)[O-])cc1[N+](=O)[O-])c1ccccc1	MAOA	enzyme activity, inhibitor			0.126
CCN(CC)CCCOc1cc2cc3c(cc2c2nc(OC)c4cc(OC)c(OC)cc4c12)OCO3	TDP1	enzyme activity, inhibitor			5.5 to 13
Nc1ncnc2c1ncn2[C@@H]1O[C@H](CSCCNC(=O)NCCCc2ccccc2)[C@@H](O)[C@H]1O	PRMT3	enzyme activity, inhibitor, fluorescence			> 100
COc1cc2c(OC)nc3c4cc5c(cc4cc(OCCCN(C)C)c3c2cc1OC)OCO5	TDP1	enzyme activity, inhibitor			5.5
COc1cc(/C=C/C(=O)N2CCC(Cc3ccccc3)CC2)ccc1OCc1ccccc1	MAOA	enzyme activity, inhibitor, fluorescence			80.7
C(/C=C/c1sc2c3ccccc3ccc2[n+]1CCCc1ccccc1)=C1/Sc2c(ccc3ccccc23)N1CCCc1ccccc1	PRMT3	enzyme activity, inhibitor, radiometric			2.1
CSc1ccc(/C=C2/C(C)=C(CC(=O)O)c3cc(F)ccc32)cc1	Cone cGMP-specific 3',5'-cyclic phosphodiesterase subunit alpha' (PDE6C, Homo sapiens, UniProt P51160)	enzyme activity, inhibitor			> 100
C[C@@H]1C[C@@H](O)/C=C/C=C\CC(=O)Cc2c(Cl)c(O)cc(O)c2C(=O)O1	MAP3K7	enzyme activity, inhibitor, ATP luminescence			> 10
CC1(C)C(/C=C/C=C2/N(CCCc3ccccc3)c3ccc(Cl)cc3C2(C)C)=[N+](CCCc2ccccc2)c2ccc(Cl)cc21	PRMT5	enzyme activity, inhibitor, radiometric			2.19
N=C(NCCCSC[C@H]1O[C@@H](n2cnc3c(NCCCc4ccccc4)ncnc32)[C@H](O)[C@@H]1O)NCC1CCCCC1	PRMT3	enzyme activity, inhibitor, fluorescence			> 100
CC(C)(C)n1nc(-c2ccc3nc(OC4CC4)ccc3c2)c(C(N)=O)c1N	RIPK2	cell-free assay			0.2
CC(C)C[C@H](NC(=O)[C@H]1O[C@@H]1C(=O)O)C(=O)NCCCCN=C(N)N	Cathepsin S (CTSS, Homo sapiens, UniProt P25774)	enzyme activity, inhibitor			0.00174
CN(C)CCCN1c2ccccc2Sc2ccc(Cl)cc21	GSR	enzyme activity, inhibitor, absorbance			> 100
Cc1nc2ccc(NC(=O)CCNC(=O)CCCc3ccc(CC(C(=O)O)C(=O)O)cc3)cc2s1	LDHA	enzyme activity, inhibitor			1.2
CCOc1ccc2c(-c3cc(C)nc(Nc4cc(OC)cc(C(F)(F)F)c4)n3)cnn2n1	Homeodomain-interacting protein kinase 4 (HIPK4, Homo sapiens, UniProt Q8NE63)	enzyme activity, inhibitor			> 10
COc1cc(C(=O)O)ccc1O[C@@H]1O[C@H](CO)[C@@H](O)[C@H](O)[C@H]1O	LDHA	enzyme activity, inhibitor		pH 7.4	> 500
COc1cc2c(OC)nc3c4cc5c(cc4cc(OCCCN4CCC(O)CC4)c3c2cc1OC)OCO5	TDP1	enzyme activity, inhibitor			5.5 to 13

Structure (SMILES)	target	test	test system	setting	IC50 [µM]
C[C@@H]1C[C@H]2O[C@@H]2/C=C\C=C\C(=O)Cc2cc(O)cc(O)c2C(=O)O1	MAP3K7	enzyme activity, inhibitor, ATP luminescence			> 10
COc1cc2c(OC)nc3c4cc5c(cc4cc(OCCCN4CCCC4)c3c2cc1OC)OCO5	TDP1	enzyme activity, inhibitor			5.5 to 13
COc1cc(-c2cc(=O)c3c(O)c(OC)c(O[C@@H]4O[C@H](CO)[C@@H](O)[C@H](O)[C@H]4O[C@@H]4O[C@H](CO)[C@@H](O)[C@H](O)[C@H]4O)cc3o2)ccc1O	LDHA	enzyme activity, inhibitor		pH 7.4	260
CCNC(=O)NCCSC[C@H]1O[C@@H](n2cnc3c(N)ncnc32)[C@H](O)[C@@H]1O	PRMT3	enzyme activity, inhibitor, fluorescence			> 100
CNC(=O)c1cc2c(Oc3ccc(NC(=O)C4(C(=O)Nc5ccc(F)cc5)CC4)cc3)ccnc2cc1OC	RIPK2	enzyme activity, inhibitor, radiometric			0.017
CC1(C)C(/C=C/C=C2/N(CCCc3ccccc3)c3ccc4ccccc4c3C2(C)C)=[N+](CCCc2ccccc2)c2ccc3ccccc3c21	PRMT3	enzyme activity, inhibitor, radiometric			0.72
COc1cc(C[C@H]2C(=O)OC[C@@H]2Cc2ccc(OC)c(OC)c2)ccc1O	PDE7A	enzyme activity, inhibitor			> 20
Nc1ncnc2c1ncn2[C@@H]1O[C@H](CSCCNC(=O)Nc2cccc3ccccc23)[C@@H](O)[C@H]1O	PRMT3	enzyme activity, inhibitor, fluorescence			81
O=C(Nc1cccc(NS(=O)(=O)c2ccc3oc4cc([N+](=O)[O-])ccc4c3c2)c1)C1(O)CC1	LDHA	enzyme activity, inhibitor			0.757
O=C(/C=C/c1ccc(O)c(O)c1)O[C@@H]1C[C@](O)(C(=O)O)C[C@@H](O)[C@H]1O	LDHA	enzyme activity, inhibitor		pH 7.4	> 500
O=c1oc(Cl)c(Cl)c2ccccc12	Rhomboid protease AarA	enzyme activity, inhibitor			54
COc1cc2c(OC)nc3c4cc5c(cc4cc(OCCCN4CCC(N6CCCCC6)CC4)c3c2cc1OC)OCO5	TDP1	enzyme activity, inhibitor, fluorescence			6.4
Nc1ncnc2c1ncn2[C@@H]1O[C@H](CSCCNC(=O)NC2CCCCC2)[C@@H](O)[C@H]1O	PRMT3	enzyme activity, inhibitor, fluorescence			> 100
CCn1ncc2c1-c1cnc(N)c(c1)O[C@H](C)c1cc(F)ccc1-c1nn(C)nc1C2	NTRK1	enzyme activity, inhibitor			0.26
CN1CCN(c2ccc(Nc3ncc4cc(C#N)c(=O)n(C5CCCC5)c4n3)cc2)CC1	Serine/threonine-protein kinase MARK2 (MARK2, Homo sapiens, UniProt Q7KZI7)	enzyme activity, inhibitor			0.566
O=C(O)CSc1nnc(Br)n1-c1ccc(C2CC2)c2ccccc12	ABCG2	transporter uptake, inhibitor	Caco-2	2 h	> 3000
CCS(=O)(=O)N1CC(CC#N)(n2cc(-c3ncnc4[nH]ccc34)cn2)C1	ABCG2	transporter uptake, inhibitor, radiometric	Sf9	0.75 min, cell membranes	50.3
CCOCc1nc(O)c(-c2nnc(Cc3ccc(Cl)cn3)o2)c(O)c1-c1c(OC)cccc1OC	Histamine H2 receptor (HRH2, Homo sapiens, UniProt P25021)	ligand displacement, radioligand			> 30
O=C(c1ccc(O)cc1O)[C@H](O)[C@@H](O)c1ccc(O)cc1	MAOA	enzyme activity, inhibitor			0.62

Structure (SMILES)	target	test	test system	setting	IC50 [µM]
Nc1ncnc2c1ncn2[C@@H]1O[C@H](CSCCNC(=O)NCc2ccc(F)cc2)[C@@H](O)[C@H]1O	PRMT3	enzyme activity, inhibitor, fluorescence			5.9
O=C(/C=C/c1ccc(O)cc1)c1ccc(O)cc1O	MAOA	enzyme activity, inhibitor			22.7
C#CCOc1ccc(/C=C/C(=O)N2CCC(Cc3ccccc3)CC2)cc1OC	MAOA	enzyme activity, inhibitor, fluorescence			45.2
O=C(Cc1cccs1)N[C@@H]1C(=O)N2C(C(=O)[O-])=C(C[n+]3ccccc3)CS[C@H]12	Rhomboid protease AarA	enzyme activity, inhibitor, fluorescence			18
O=C(c1ccccc1)c1ccc2n1CCC2C(=O)O (stereo not drawn)	Solute carrier family 22 member 6 (SLC22A6, Homo sapiens, UniProt Q4U2R8)	transporter uptake, inhibitor			0.653
CN1C(=O)c2c(nn(Cc3ccc(-c4cccc(F)n4)cc3)c2Nc2ccccc2)N2C1=N[C@@H]1CCC[C@@H]12	PDE7A	enzyme activity, inhibitor			> 0.1
COc1cccc(OC)c1OCCNCC1COc2ccccc2O1 (stereo not drawn)	Alpha-1A adrenergic receptor (ADRA1A, Homo sapiens, UniProt P35348)	ligand displacement, radioligand			0.00036
C=CC(=O)Nc1cc(Nc2nccc(Nc3cc(Cl)c(F)cc3C(C)(C)O)n2)c(OC)cc1N1CC[C@@H](N(C)C)C1	Focal adhesion kinase 1 (PTK2, Homo sapiens, UniProt Q05397)	enzyme activity, inhibitor		with preincubation	0.255
CC1=C[C@@]2(C[C@H](C)[C@H]3CC=C(C)[C@@H](O[C@@H]4O[C@H](CO)[C@@H](O)[C@H](O)[C@H]4O)[C@@H]3O2)OC1=O	PTPN1	enzyme activity, inhibitor			91.3
COc1ccc(C2=NN(C3CCCCCC3)C(=O)[C@@H]3CC=CC[C@H]23)cc1-c1ccc(C(N)=O)cc1 (relative stereo)	PDE7A	enzyme activity, inhibitor			> 10
N[C@@H](Cc1ccc(C(F)(F)P(=O)(O)O)cc1)C(=O)O	PTPN1	enzyme activity, inhibitor, absorbance			500
C[C@@H](N)COc1ccc(-c2cnc3ccc(N[C@H](C)c4cccc(F)c4)nn23)cc1	NTRK1	enzyme activity, inhibitor			0.0044
C[C@H](NC(=O)[C@@H](c1cccnc1)N(C(=O)CCl)c1ccc(-n2cccc2)cc1)c1ccccc1	Replicase polyprotein 1ab, main protease (rep, Severe acute respiratory syndrome coronavirus 2, UniProt P0DTD1)	enzyme activity, inhibitor, FRET			0.05
Cc1ccc(C(=O)Nc2ccc(S(=O)(=O)O)c3cc(S(=O)(=O)O)cc(S(=O)(=O)O)c23)cc1NC(=O)c1cccc(NC(=O)Nc2cccc(C(=O)Nc3cc(C(=O)Nc4ccc(S(=O)(=O)O)c5cc(S(=O)(=O)O)cc(S(=O)(=O)O)c45)ccc3C)c2)c1	P2X purinoceptor 4 (P2RX4, Homo sapiens, UniProt Q99571)	calcium signal, antagonist			44.2
CCOC(F)(F)c1nnc2cnc(-c3cnc(OCC(F)(F)F)c(F)c3)cn12	Sodium channel protein type 1 subunit alpha (SCN1A, Homo sapiens, UniProt P35498)	ion current, inhibitor, patch clamp			0.683
O=C(CC(=O)c1cccc(N(Cc2ccccc2)Cc2ccccc2)c1)C(=O)N1CCN(C(=O)C(=O)CC(=O)c2cccc(N(Cc3ccccc3)Cc3ccccc3)c2)CC1	PTPN1	enzyme activity, inhibitor, absorbance		pH 7	2.8
O=c1cc(-c2ccc(O)cc2)oc2c([C@@H]3O[C@H](CO)[C@@H](O)[C@H](O)[C@H]3O)c(O)cc(O)c12	MAOA	enzyme activity, inhibitor			38.6
CN1CCN(CCCN2c3ccccc3Sc3ccc(Cl)cc32)CC1	GSR	enzyme activity, inhibitor, absorbance			> 100
Nc1ncnc2c1ncn2[C@@H]1O[C@H](CSCCNC(=O)NCc2ccccc2)[C@@H](O)[C@H]1O	PRMT5	enzyme activity, inhibitor, radiometric			< 2.4
